Test results as given in PMC6061410 (Clinical Drug Investigation, 2018).

System: healthy young and healthy elderly subjects
Assay: Safety and tolerability
Format: in vivo, human
Conditions: young
Method in brief: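 Adverse events were recorded by system organ class and preferred term in the treated set. This was 84 healthy young or elderly subjects randomised 3:1 to oral drug or placebo over 14 days, across seven ascending dose groups with a safety review before each escalation. Changes were assessed against the last pre-dose baseline measurement.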

C[C@@H](Oc1ccc(S(C)(=O)=O)cc1C(=O)N1C[C@@H]2C[C@]2(c2cc(C(F)(F)F)on2)C1)C(F)(F)F [BI 425809]
Gastrointestinal disorders (part 1, 25 mg QD): 3 (33.3) n (%) | General disorders and administration site conditions (part 1, 25 mg QD): 0 (–) n (%) | Headache (part 1, 25 mg QD): 3 (33.3) n (%) | Infections and infestations (part 1, 25 mg QD): 2 (22.2) n (%) | Insomnia (part 1, 25 mg QD): 0 (–) n (%) | Musculoskeletal and connective tissue disorders (part 1, 25 mg QD): 0 (–) n (%) | Nasopharyngitis (part 1, 25 mg QD): 2 (22.2) n (%) | Nervous system disorder (part 1, 25 mg QD): 3 (33.3) n (%) | Ocular discomfort (part 1, 25 mg QD): 0 (–) n (%) | Psychiatric disorders (part 1, 25 mg QD): 1 (11.1) n (%) | Subjects with AEs leading to study discontinuation (part 1, 25 mg QD): 0 (–) n (%) | Subjects with investigator-defined drug-related AEs (part 1, 25 mg QD): 6 (66.7) n (%) | Total with AEs (part 1, 25 mg QD): 7 (77.8) n (%) | Vision blurred (part 1, 25 mg QD): 2 (22.2) n (%) | Dizziness (part 1, 50 mg QD): 1 (11.1) n (%) | Eye disorders (part 1, 50 mg QD): 3 (33.3) n (%) | Gastrointestinal disorders (part 1, 50 mg QD): 0 (–) n (%) | General disorders and administration site conditions (part 1, 50 mg QD): 2 (22.2) n (%) | Headache (part 1, 50 mg QD): 3 (33.3) n (%) | Infections and infestations (part 1, 50 mg QD): 1 (11.1) n (%) | Insomnia (part 1, 50 mg QD): 0 (–) n (%) | Musculoskeletal and connective tissue disorders (part 1, 50 mg QD): 1 (11.1) n (%) | Nasopharyngitis (part 1, 50 mg QD): 0 (–) n (%) | Nervous system disorder (part 1, 50 mg QD): 3 (33.3) n (%) | Ocular discomfort (part 1, 50 mg QD): 0 (–) n (%) | Psychiatric disorders (part 1, 50 mg QD): 0 (–) n (%) | Subjects with AEs leading to study discontinuation (part 1, 50 mg QD): 0 (–) n (%) | Subjects with investigator-defined drug-related AEs (part 1, 50 mg QD): 6 (66.7) n (%) | Total with AEs (part 1, 50 mg QD): 6 (66.7) n (%) | Vision blurred (part 1, 50 mg QD): 1 (11.1) n (%) | Dizziness (part 1, 75 mg BID): 2 (22.2) n (%) | Eye disorders (part 1, 75 mg BID): 2 (22.2) n (%) | Gastrointestinal disorders (part 1, 75 mg BID): 0 (–) n (%) | General disorders and administration site conditions (part 1, 75 mg BID): 1 (11.1) n (%) | Headache (part 1, 75 mg BID): 0 (–) n (%) | Infections and infestations (part 1, 75 mg BID): 0 (–) n (%) | Insomnia (part 1, 75 mg BID): 3 (33.3) n (%) | Musculoskeletal and connective tissue disorders (part 1, 75 mg BID): 0 (–) n (%) | Nasopharyngitis (part 1, 75 mg BID): 0 (–) n (%) | Nervous system disorder (part 1, 75 mg BID): 2 (22.2) n (%) | Ocular discomfort (part 1, 75 mg BID): 2 (22.2) n (%) | Psychiatric disorders (part 1, 75 mg BID): 3 (33.3) n (%) | Subjects with AEs leading to study discontinuation (part 1, 75 mg BID): 0 (–) n (%) | Subjects with investigator-defined drug-related AEs (part 1, 75 mg BID): 6 (66.7) n (%) | Total with AEs (part 1, 75 mg BID): 6 (66.7) n (%) | Vision blurred (part 1, 75 mg BID): 0 (–) n (%) | Dizziness (part 1, 75 mg QD): 3 (33.3) n (%) | Eye disorders (part 1, 75 mg QD): 0 (–) n (%) | Fatigue (part 1, 75 mg QD): 1 (11.1) n (%) | Gastrointestinal disorders (part 1, 75 mg QD): 2 (22.2) n (%) | General disorders and administration site conditions (part 1, 75 mg QD): 1 (11.1) n (%) | Headache (part 1, 75 mg QD): 4 (44.4) n (%) | Infections and infestations (part 1, 75 mg QD): 1 (11.1) n (%) | Insomnia (part 1, 75 mg QD): 0 (–) n (%) | Musculoskeletal and connective tissue disorders (part 1, 75 mg QD): 1 (11.1) n (%) | Nasopharyngitis (part 1, 75 mg QD): 1 (11.1) n (%) | Nervous system disorder (part 1, 75 mg QD): 5 (55.6) n (%) | Ocular discomfort (part 1, 75 mg QD): 0 (–) n (%) | Psychiatric disorders (part 1, 75 mg QD): 0 (–) n (%) | Subjects with AEs leading to study discontinuation (part 1, 75 mg QD): 0 (–) n (%) | Subjects with investigator-defined drug-related AEs (part 1, 75 mg QD): 5 (55.6) n (%) | Total with AEs (part 1, 75 mg QD): 6 (66.7) n (%) | Vision blurred (part 1, 75 mg QD): 0 (–) n (%) | Dizziness (part 1, Total BI n = 45): 7 (15.6) n (%) | Eye disorders (part 1, Total BI n = 45): 7 (15.6) n (%) | Fatigue (part 1, Total BI n = 45): 1 (2.2) n (%) | Gastrointestinal disorders (part 1, Total BI n = 45): 5 (11.1) n (%) | General disorders and administration site conditions (part 1, Total BI n = 45): 4 (8.9) n (%) | Headache (part 1, Total BI n = 45): 13 (28.9) n (%) | Infections and infestations (part 1, Total BI n = 45): 5 (11.1) n (%) | Insomnia (part 1, Total BI n = 45): 3 (6.7) n (%) | Musculoskeletal and connective tissue disorders (part 1, Total BI n = 45): 3 (6.7) n (%) | Nasopharyngitis (part 1, Total BI n = 45): 3 (6.7) n (%) | Nervous system disorder (part 1, Total BI n = 45): 17 (37.8) n (%) | Ocular discomfort (part 1, Total BI n = 45): 2 (4.4) n (%) | Psychiatric disorders (part 1, Total BI n = 45): 4 (8.9) n (%) | Subjects with AEs leading to study discontinuation (part 1, Total BI n = 45): 0 (–) n (%) | Subjects with investigator-defined drug-related AEs (part 1, Total BI n = 45): 27 (60.0) n (%) | Total with AEs (part 1, Total BI n = 45): 30 (66.7) n (%) | Vision blurred (part 1, Total BI n = 45): 3 (6.7) n (%) | Eye disorders (parts 1 and 2, BI n = 57): 7 (12.3) n (%) | Gastrointestinal disorders (parts 1 and 2, BI n = 57): 5 (8.8) n (%) | General disorders and administration site conditions (parts 1 and 2, BI n = 57): 4 (7.0) n (%) | Infections and infestations (parts 1 and 2, BI n = 57): 6 (10.5) n (%) | Musculoskeletal and connective tissue disorders (parts 1 and 2, BI n = 57): 3 (5.3) n (%) | Nervous system disorder (parts 1 and 2, BI n = 57): 18 (31.6) n (%) | Psychiatric disorders (parts 1 and 2, BI n = 57): 4 (7.0) n (%) | Subjects with AEs leading to study discontinuation (parts 1 and 2, BI n = 57): 0 (–) n (%) | Subjects with investigator-defined drug-related AEs (parts 1 and 2, BI n = 57): 27 (47.4) n (%) | Total with AEs (parts 1 and 2, BI n = 57): 32 (56.1) n (%)
